Results gathered from unrelated publications.
Protocols differ between the studies behind these lines.
ERG11: Lanosterol 14-alpha demethylase (ERG11, Candida albicans, UniProt P10613)
Integrin alpha-V/beta-6: Integrin alpha-V/beta-6 (Homo sapiens, UniProt P06756+P18564)
ST14: Suppressor of tumorigenicity 14 protein (ST14, Homo sapiens, UniProt Q9Y5Y6)
HTR7: 5-hydroxytryptamine receptor 7 (HTR7, Homo sapiens, UniProt P34969)

SMILES	target	observed	mode	technique	measurement	value
Cc1cc(O)c2c(=O)c3c(O)cc(O)c4c5c(O)cc(O)c6c(=O)c7c(O)cc(C)c8c1c2c(c34)c(c78)c65	Calreticulin (CALR, Homo sapiens, UniProt P27797)	binding	–	MST	Kd	3.68 µM
CCN1CCN(Cc2ccc(Nc3ncc(F)c(-c4cc(F)c5nc6n(c5c4)[C@H](C)CCC6)n3)nc2)CC1	Multidrug and toxin extrusion protein 1 (SLC47A1, Homo sapiens, UniProt Q96FL8)	enzyme activity	inhibitor	–	IC50	0.0212 µM
OC(COc1ccc(-c2nnco2)cc1)CN1CCN(CC(O)COc2ccc(-c3nnco3)cc2)CC1 (centres unmarked)	ERG11	enzyme activity	inhibitor	mass spectrometry	IC50	> 50 µM
CC1=CC(=O)[C@@H](O)[C@]2(C)[C@H]3[C@@H](O)[C@H](O)[C@@]4(C)OC[C@@]35[C@@H](C[C@@H]12)OC(=O)[C@H](O)[C@]54O	Serine/threonine-protein kinase pim-1 (PIM1, Homo sapiens, UniProt P11309)	binding	–	SPR	Kd	6.57 µM
C[C@@H](O)[C@H](NC(=O)C(C)(C)NC(=O)[C@@H](N)CS)C(=O)N[C@@H](CCCNC(=N)N)C(=O)NCC(=O)N[C@@H](CC(=O)O)C(=O)N[C@@H](Cc1cccnc1)C(=O)N1CC(F)(F)C[C@H]1C(N)=O	Integrin alpha-V/beta-6	binding	–	BLI	Kd	54.9 µM
CS(=O)(=O)N[C@@H](CCC(N)=O)C(=O)N[C@@H](Cc1ccccc1)C(=O)N[C@@H](CCCNC(=N)N)C(=O)c1nccs1	ST14	cell-free assay	–	–	Ki	0.017 µM
O=S(=O)(c1ccc(OCC(O)CN2CCCC2)c(Cl)c1)c1ccc(OCC(O)CN2CCCC2)c(Cl)c1 (centres unmarked)	ERG11	enzyme activity	inhibitor	mass spectrometry	IC50	> 50 µM
CC(C)(NC(=O)[C@@H](N)CS)C(=O)N[C@@H](CO)C(=O)N[C@@H](CCCNC(=N)N)C(=O)NCC(=O)N[C@@H](CC(=O)O)C(=O)N[C@@H](Cc1c(F)c(F)c(F)c(F)c1F)C(=O)N1CCC(F)(F)C[C@H]1C(N)=O	Integrin alpha-V/beta-6	binding	–	BLI	Kd	70.4 µM
COc1cc2c(cc1OC)CN(CCc1ccc(NC(=O)c3cccc4c(=O)c5cccc(OC)c5[nH]c34)cc1)CC2	HTR7	cell-free assay	–	–	Ki	0.235 µM
COCCC(=O)N[C@@H](CCC(N)=O)C(=O)N[C@@H](Cc1ccccc1)C(=O)N[C@@H](CCCNC(=N)N)C(=O)c1nc2ccccc2s1	ST14	cell-free assay	–	–	Ki	0.00094 µM
CCCCC1CNC2CCc3ccc(OC)cc3C12 (racemic)	HTR7	ligand displacement	–	radioligand	Ki	0.586 µM
